Active and inactive are the calls of the source. The rule behind the calls is not given here.
Legend:
Mus musculus [1] = organism: Mus musculus; experiment: Immunostimulatory activity in BALB/c mouse splenocytes assessed as induction of cell proliferation up to 1000 ng/ml after 3 days by [3H]-thymidine incorporation assay; assay type: functional; conditions: Splenocyte
Outline: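 Spleen cells from female BALB/c mice (2×10^5/well) were cultured with agonist at 0–1000 ng/mL in RPMI 1640 containing 10% FCS, gentamicin, 10 mM HEPES and 0.05 mM 2-mercaptoethanol. [3H]-thymidine was added after 48 h, with harvest 18 h later. Result is a stimulation index (mean cpm stimulated / unstimulated) from triplicate wells.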

[2] = molecular target: Toll-like receptor 2 (Homo sapiens) (UniProt O60603); experiment: Agonist activity at TLR2 in human THP1-Blue-CD14 cells transfected with pSEAP-NF-kappaB assessed as secreted embryonic alkaline phosphatase activity treated with PC/PG/Chol liposomes formulation after 19 hrs by quanti-blue colorimetric assay; assay type: functional, cell-based; conditions: THP-1
Sequence of Toll-like receptor 2 (Homo sapiens) (O60603 whole entry): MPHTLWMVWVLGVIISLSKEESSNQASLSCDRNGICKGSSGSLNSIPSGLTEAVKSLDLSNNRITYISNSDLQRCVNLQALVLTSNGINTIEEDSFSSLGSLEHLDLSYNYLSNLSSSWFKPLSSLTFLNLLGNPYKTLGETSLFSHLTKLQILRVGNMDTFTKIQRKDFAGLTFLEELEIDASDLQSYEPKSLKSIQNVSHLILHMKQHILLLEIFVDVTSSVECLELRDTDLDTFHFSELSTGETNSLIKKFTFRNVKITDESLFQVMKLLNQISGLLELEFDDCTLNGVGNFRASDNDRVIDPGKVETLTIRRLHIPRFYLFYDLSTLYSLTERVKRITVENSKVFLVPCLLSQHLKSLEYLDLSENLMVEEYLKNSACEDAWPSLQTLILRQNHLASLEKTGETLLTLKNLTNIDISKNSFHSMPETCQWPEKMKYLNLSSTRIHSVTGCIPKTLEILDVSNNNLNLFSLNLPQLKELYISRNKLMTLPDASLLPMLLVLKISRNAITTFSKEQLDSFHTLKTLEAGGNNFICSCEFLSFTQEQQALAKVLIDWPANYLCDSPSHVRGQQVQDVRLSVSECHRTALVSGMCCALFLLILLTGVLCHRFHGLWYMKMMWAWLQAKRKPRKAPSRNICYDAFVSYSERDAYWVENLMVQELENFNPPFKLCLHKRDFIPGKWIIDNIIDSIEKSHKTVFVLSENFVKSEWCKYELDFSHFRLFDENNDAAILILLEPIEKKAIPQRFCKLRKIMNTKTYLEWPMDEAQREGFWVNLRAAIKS
Outline: (§1)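 THP1-Blue-CD14 cells were grown in RPMI 1640 with glucose (4.5 mg/mL) and 10% endotoxin-free FBS at 37 °C, 5% CO2. They were plated at 1.5×10^6 cells/mL and exposed to compounds formulated in PC/PG/Chol liposomes for 19 h at 37 °C. Supernatant was then mixed with Quanti-Blue reagent for 2 h at 37 °C and OD read at 595 nm. Controls were LPS (positive) and blank PC/PG/cholesterol (80/20/50) liposomes (negative); triplicates.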

Mus musculus [3] = organism: Mus musculus; experiment: Immunostimulatory activity in BALB/c mouse B cells assessed as induction of cell proliferation at 0.001 ug/ml after 3 days by [3H]-thymidine incorporation assay relative to Pam2CAG; assay type: functional
Outline: (§2)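 B cells were purified from female BALB/c spleens by negative selection (anti-CD11b, GR1, CD4 and CD8 mAbs plus magnetic beads; >90% B cells) and seeded at 1×10^5/well. Culture was in RPMI 1640 with 10% FCS, gentamicin, 10 mM HEPES and 0.05 mM 2-mercaptoethanol, across increasing agonist doses. [3H]-thymidine was added at 48 h and cells harvested 18 h later. Stimulation index = mean cpm stimulated / unstimulated; triplicates.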

[4] = molecular target: Toll-like receptor 2 (Homo sapiens) (UniProt O60603); experiment: Agonist activity at TLR2 in human THP1-Blue-CD14 cells transfected with pSEAP-NF-kappaB assessed as secreted embryonic alkaline phosphatase activity treated with PC/PG/Chol liposomes formulation at 0.1 uM after 19 hrs by quanti-blue colorimetric assay in presence of anti-mTLR2 antibody; assay type: functional, cell-based; conditions: THP-1
Outline: (§3)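 TLR2 in THP1-Blue-CD14 cells was neutralised with an anti-mTLR2 monoclonal antibody (100 ng/well) for 10 min before liposome-formulated agonist was added. Cells were incubated 19 h at 37 °C, and SEAP in supernatant was read by Quanti-Blue colorimetry (2 h, 37 °C, OD 595 nm). Activity was compared with cells lacking antibody; triplicates.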

[5] = Induction of dendritic cell maturation in mouse D1 cells assessed as upregulation of CD40, CD54, CD80 and CD86 expression at 2.5 ug/ml after 48 hrs by flow cytometry in presence of polymyxin B; assay type: functional, cell-based
Outline: (§4)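 D1 cells were kept in IMDM with 10% heat-decomplemented FCS, penicillin (100 IU/mL), 2 mM L-glutamine and GM-CSF (20 ng/mL). They were seeded at 2×10^5 cells/mL for 48 h, then given fresh medium with compound (DMSO/PBS 2/98) plus polymyxin B, except LPS wells, for 48 h. Cells were harvested in PBS with 2 mM EDTA, stained 20 min at 4 °C and analysed by flow cytometry.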

Mus musculus [6] = organism: Mus musculus; experiment: Immunostimulatory activity in BALB/c mouse splenocytes assessed as induction of TNFalpha secretion after 30 hrs by double-sandwich ELISA; assay type: functional; conditions: Splenocyte
Outline: (§5)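 BALB/c splenocytes (2×10^5/well) were exposed to increasing agonist doses in supplemented RPMI 1640. Supernatants were collected at 30 h, stored at −20 °C, and assayed by double-sandwich ELISA. Values are pg/mL, mean of duplicates; detection limit 15 pg/mL for both IL-6 and TNF-α.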

[7] = molecular target: Toll-like receptor 2 (Homo sapiens) (UniProt O60603); experiment: Agonist activity at TLR2 in human THP1-Blue-CD14 cells transfected with pSEAP-NF-kappaB assessed as secreted embryonic alkaline phosphatase activity after 19 hrs by quanti-blue colorimetric assay relative to 10 uM of Pam3CAG; assay type: functional, cell-based; conditions: THP-1; outline: as §1
[8] = Induction of dendritic cell maturation in mouse D1 cells assessed as upregulation of CD40, CD54, CD80 and CD86 expression at 2.5 ug/ml after 48 hrs by flow cytometry relative to Pam3CAG; assay type: functional, cell-based; outline: as §4
[9] = molecular target: Toll-like receptor 2 (Homo sapiens) (UniProt O60603); experiment: Agonist activity at TLR2 in human THP1-Blue-CD14 cells transfected with pSEAP-NF-kappaB assessed as secreted embryonic alkaline phosphatase activity after 19 hrs by quanti-blue colorimetric assay relative to 0.1 uM of Pam2CAG; assay type: functional, cell-based; conditions: THP-1; outline: as §1
Mus musculus [10] = organism: Mus musculus; experiment: Immunostimulatory activity in BALB/c mouse B cells assessed as induction of cell proliferation at 0.001 ug/ml after 3 days by [3H]-thymidine incorporation assay relative to Pam3CAG; assay type: functional; outline: as §2
NKT [11] = experiment: Immunostimulatory activity in activated NKT cells assessed as induction of cell proliferation in presence of mAb directed CD1d molecules; assay type: functional, cell-based
NKT [12] = experiment: Immunostimulatory activity in activated NKT cells assessed as induction of IFNgamma production; assay type: functional, cell-based
Mus musculus [13] = organism: Mus musculus; experiment: Immunostimulatory activity in BALB/c mouse splenocytes assessed as induction of IL-6 secretion after 30 hrs by double-sandwich ELISA; assay type: functional; conditions: Splenocyte; outline: as §5
Mus musculus [14] = organism: Mus musculus; experiment: Immunostimulatory activity in BALB/c mouse B cells assessed as induction of cell proliferation after 3 days by [3H]-thymidine incorporation assay; assay type: functional; outline: as §2
NKT [15] = experiment: Immunostimulatory activity in activated NKT cells assessed as induction of IL-4 production; assay type: functional, cell-based
[16] = Induction of dendritic cell maturation in mouse D1 cells assessed as upregulation of CD40, CD54, CD80 and CD86 expression at 2.5 ug/ml after 48 hrs by flow cytometry relative to Pam2CAG; assay type: functional, cell-based; outline: as §4
[17] = molecular target: Toll-like receptor 2 (Homo sapiens) (UniProt O60603); experiment: Agonist activity at TLR2 in human THP1-Blue-CD14 cells transfected with pSEAP-NF-kappaB assessed as secreted embryonic alkaline phosphatase activity treated with PBS containing 2% DMSO formulation after 19 hrs by quanti-blue colorimetric assay; assay type: functional, cell-based; conditions: THP-1
[18] = molecular target: Toll-like receptor 2 (Homo sapiens) (UniProt O60603); experiment: Agonist activity at TLR2 in human HEK-Blue-2 cells; assay type: functional, cell-based
[19] = molecular target: Toll-like receptor 2 (Homo sapiens) (UniProt O60603); experiment: Agonist activity at TLR2 in human THP1-Blue-CD14 cells transfected with pSEAP-NF-kappaB assessed as secreted embryonic alkaline phosphatase activity treated with PC/PG/Chol liposomes formulation at 10 uM after 19 hrs by quanti-blue colorimetric assay in presence of anti-mTLR2 antibody; assay type: functional, cell-based; conditions: THP-1; outline: as §3

Row | SMILES | Activity (Mus musculus [1]) | Activity [2] | Activity (Mus musculus [3]) | Activity [4] | Activity [5] | Activity (Mus musculus [6]) | fold change (FC) [7] | Activity [8] | Activity [9] | Activity (Mus musculus [10]) | Activity (NKT [11]) | Activity (NKT [12]) | Activity (Mus musculus [13]) | Activity (Mus musculus [14]) | Activity (NKT [15]) | Activity [16] | Activity [17] | Activity [18] | Activity [19]
1 | CCCCCCCCCCCCCCCC(=O)OC[C@H](CSC[C@H](N)C(=O)NCCO[C@H]1O[C@@H]([C@H](O)CO)[C@H](O)[C@H]1O)OC(=O)CCCCCCCCCCCCCCC | Active | Active | Active | Active | Active | Dose-dependent effect | 100 | Active | Active | Active | Active | inactive | Dose-dependent effect | Dose-dependent effect | inactive | Active | Active | Active | 
2 | CCCCCCCCCCCCCCCC(=O)OC[C@H](CSC[C@H](N)C(=O)NCCO[C@H]1O[C@H](CO)[C@H](O)[C@H](O)[C@H]1O)OC(=O)CCCCCCCCCCCCCCC | Active | Active | Active | Active | Active | Dose-dependent effect | 100 | Active | Active | Active | Active | inactive | Dose-dependent effect | Dose-dependent effect | inactive | Active | Active | Active | 
3 | CCCCCCCCCCCCCCCC(=O)N[C@@H](CSC[C@@H](COC(=O)CCCCCCCCCCCCCCC)OC(=O)CCCCCCCCCCCCCCC)C(=O)N[C@@H](C)C(=O)NCC(=O)O | Active | Active |  |  | Active | Dose-dependent effect |  |  |  |  | Active | inactive | Dose-dependent effect | Dose-dependent effect | inactive |  | Active | Active | inactive
4 | CCCCCCCCCCCCCCCC(=O)OC[C@H](CSC[C@H](N)C(=O)N[C@@H](C)C(=O)NCC(=O)O)OC(=O)CCCCCCCCCCCCCCC | Active | Active |  | Active | Active | Dose-dependent effect |  |  |  |  | Active | inactive | Dose-dependent effect | Dose-dependent effect | inactive |  | Active | Active | 
